Measured values collected from several papers.
Each line is one published result; the experiments were not run side by side.
Cell line: MCF7
Effect on: cell growth or viability

| SMILES | assay | setting | IC50 |
| --- | --- | --- | --- |
| C/C(=N\CCNCCNCC/N=C(\C)c1c(O)c2ccccc2oc1=O)c1c(O)c2ccccc2oc1=O | MTT | 48 h | 7.52 µM |
| O=S(=O)([O-])c1ccc(O)c(C=NNC(=S)Nc2cccc3ccccc23)c1.[Na+] | MTT | 24 h | > 800 µg/mL |
| Cc1nc2ccc(-c3ccc(F)cc3)cc2c(O)c1C(=O)O | MTT | 48 h | ≥ 100 µM |
| C[C@H]1[C@H](C)CC[C@]2(C)CC[C@]3(C)C(=CC(=O)[C@@H]4[C@@]5(C)CC[C@@H](O)[C@](C)(C(=O)NCc6cn(-c7cccc(Br)c7)nn6)[C@@H]5CC[C@]43C)[C@H]12 | MTT | 24 h | 67 µM |
| O=C1C(=Nc2ccccc2I)c2ccccc2N1Cc1ccc(Br)cc1 | MTT | 48 h | 8.79 µM |
| O=[N+]([O-])c1cc(I)c(O)c(C=NNc2ccc(Cl)cc2)c1 | MTT | 24 h | 14 µM |
| CC(C)[C@@H](CS(=O)(=O)C(C)C)N1C(=O)[C@@](C)(CC(=O)O)C[C@H](c2cccc(Cl)c2)[C@H]1c1ccc(Cl)cc1 | ATP luminescence | 48 h | ~3.9 µM |
| CN(C)C(=O)Nc1nc2c(Cl)cc(Cl)cc2c(=O)n1-c1ccccc1 | MTT | 48 h | > 200 µM |
| CC(C)c1cccc(C(C)C)c1N=C1C(=O)Nc2ccccc21 | MTT | 48 h | 0.69 µM |
| C/C(=N\CCNCC/N=C(\C)c1c(O)c2ccccc2oc1=O)c1c(O)c2ccccc2oc1=O | MTT | 48 h | 11 µM |
| O=C1C(=Nc2ccc(Cl)cc2)c2ccccc2N1Cc1ccc([N+](=O)[O-])cc1 | MTT | 48 h | 2.65 µM |
| CCCN1CC(Oc2ccc([C@@H]3c4[nH]c5ccccc5c4C[C@@H](C)N3CC(C)(C)F)cc2)C1 |  |  | 0.00794 µM |
| O=C1CS/C(=N\c2ccccc2O)N1c1nnc(-c2ccc(C(F)(F)F)cc2/N=C2\SCC(=O)N2c2ccccc2O)s1 | MTT |  | 32.4 µM |
| O=c1[nH]cc(F)c(=O)[nH]1 | MTT | 48 h | 11.3 µM |
| COc1ccc2c(-c3ncc(-c4ccccc4)o3)nn(Cc3ccccc3)c2c1 |  | 48 h | 88 µM |
| Cc1nc2ccc(-c3cccc(F)c3)cc2c(O)c1C(=O)O | MTT | 48 h | ≥ 100 µM |
| O=C(C=Cc1ccc(OCCCOc2ccc(C=CC(=O)c3cccs3)cc2)cc1)c1cccs1 | MTT | 48 h | 30.1 µM |
| C[C@H]1[C@H](C)CC[C@]2(C(=O)O)CC[C@]3(C)C(=CC[C@@H]4[C@@]5(C)CC[C@H](O)C(C)(C)[C@@H]5CC[C@]43C)[C@H]12 | MTT | 24 h | 27.3 µM |
| O=C1CS/C(=N\c2cc(C(F)(F)F)ccc2-c2nnc(N3C(=O)CS/C3=N\c3ccc(F)cc3)s2)N1c1ccc(F)cc1 | MTT |  | 22.5 µM |

| SMILES | assay | setting | IC50 |
| --- | --- | --- | --- |
| C(=N\Nc1cc(N/N=C/c2ccc3ccccc3n2)nc(-c2ccccc2)n1)/c1ccc2ccccc2n1 | MTT | 48 h | 7.05 µM |
| O=C(NO)Nc1nc2c(Cl)cc(Cl)cc2c(=O)n1-c1ccccc1 | MTT | 48 h | > 200 µM |
| CC(=O)c1nc2ccccc2n1Cc1cn([C@@H]2OC[C@@H](O)[C@H](O)[C@H]2O)nn1 | LDH | 48 h | 2.08 µM |
| CC(C)c1ccc(/C=C2\N=C(SCC(=O)O)N(c3ccccc3)C2=O)cc1 | MTT |  | 49.2 µg/mL |
| Clc1ccc(Cn2nc(-c3nc(-c4ccccc4)no3)c3ccccc32)c(Cl)c1 |  | 48 h | 66.5 µM |
| NS(=O)(=O)c1ccc(-n2nc(C(=O)NN3C(=O)CCC3=O)cc2-c2ccccc2)cc1 | fluorescence | 48 h | 32.5 µM |
| O=C1C(Cl)=C(n2cncn2)C(=O)c2ccccc21 | MTT | 24 h | 26.8 µg/mL |
| COc1cccc2c1C(=O)c1c(O)c3c(c(O)c1C2=O)C[C@@](O)(C(=O)CO)C[C@@H]3O[C@H]1C[C@H](N)[C@H](O)[C@H](C)O1 |  | 96 h | 0.146 µM |
| C[C@H]1[C@H](C)CC[C@]2(C)CC[C@]3(C)C(=CC(=O)[C@@H]4[C@@]5(C)CC[C@@H](O)[C@](C)(C(=O)NCc6cn(-c7ccc(Br)cc7)nn6)[C@@H]5CC[C@]43C)[C@H]12 | MTT | 24 h | 75.1 µM |
| COc1ccc(C=NNC(=O)c2cc(-c3ccccc3)n(-c3ccc(S(N)(=O)=O)cc3)n2)cc1OC | fluorescence | 48 h | 21.1 µM |
| O=c1c2cc(Cl)cc(Cl)c2nc(NNc2cccc(Cl)c2)n1-c1ccccc1 | MTT | 48 h | > 200 µM |
| COC(=O)c1ccc2c(c1)NC(=O)/C2=C(\Nc1ccc(N(C)C(=O)CN2CCN(C)CC2)cc1)c1ccccc1 | MTT | 24 h | 0.98 µM |
| O=C(/C=C/c1ccc(F)cc1)c1nc2ccccc2n1Cc1cn([C@@H]2O[C@H](CO)[C@H](O)[C@H](O)[C@H]2O)nn1 | LDH | 48 h | 1.99 µM |
| COc1ccc(N(Cc2csc(-c3ccc(C)cc3)n2)C(=O)CCCCCC(=O)NO)cc1 | MTT | 72 h | 3.31 µM |
| COc1ccccc1/C=N/N=C1\C(=O)Nc2ccccc21 | MTT | 24 h | 45.6 µg/mL |
| O=C1CS/C(=N\c2cc(C(F)(F)F)ccc2-c2nnc(N3C(=O)CS/C3=N\c3ccc(F)c(O)c3)s2)N1c1ccc(F)c(O)c1 | MTT |  | 25.8 µM |
| O=C1Nc2ccccc2C1=Nc1ccccc1Br | MTT | 48 h | > 100 µM |
| O=C1CS/C(=N\c2cc(C(F)(F)F)ccc2-c2nnc(N3C(=O)CS/C3=N\c3ccc(-c4ccccc4)cc3)s2)N1c1ccc(-c2ccccc2)cc1 | MTT |  | 90.1 µM |
| O=C(NO)Nc1nc2c(Cl)cc(Cl)cc2c(=O)n1-c1ccc(Cl)cc1 | MTT | 48 h | > 200 µM |

| SMILES | assay | setting | IC50 |
| --- | --- | --- | --- |
| Cc1ccc(CN2C(=O)C(=Nc3c(C(C)C)cccc3C(C)C)c3ccccc32)cc1 | MTT | 48 h | 53.1 µM |
| O=C(O)c1cn(Cc2ccc(C(F)(F)F)cc2)c2ccc(Oc3ccccc3)cc2c1=O | MTT | 24 h | 38.5 µM |
| Cc1ccc(CN2C(=O)C(=Nc3cccc(Cl)c3)c3ccccc32)cc1 | MTT | 48 h | 2.26 µM |
| CCOC(=O)C(=CNc1ccc(Oc2ccccc2)cc1)C(=O)OCC | MTT |  | ≥ 200 µM |
| Fc1ccc2c(-c3ncc(-c4ccccc4)o3)nn(Cc3ccccc3)c2c1 |  | 48 h | 71 µM |
| Cc1ccc(CN2C(=O)C(=Nc3cccc(C)c3)c3ccccc32)cc1 | MTT | 48 h | 2.8 µM |
| CCCCCCCNC1=C(n2cncn2)C(=O)c2ccccc2C1=O | MTT | 24 h | 22.3 µg/mL |
| Fc1ccc(NC(=S)N/N=C/c2cccc3cc4ccccc4nc23)cc1 | MTT | 48 h | > 50 µM |
| C/C(=N\C(=S)/N=C(\C)c1c(O)c2ccccc2oc1=O)c1c(O)c2ccccc2oc1=O | MTT | 48 h | 7.59 µM |
| O=[N+]([O-])c1ccc(NC(=S)N/N=C/c2cccc3cc4ccccc4nc23)cc1 | MTT | 48 h | > 50 µM |
| O=[N+]([O-])c1cc(Br)c(O)c(C=NNc2ccc(C(F)(F)F)cc2)c1 | MTT | 24 h | 8 µM |
| O=C1C(=Nc2cccc(Cl)c2)c2ccccc2N1Cc1ccc([N+](=O)[O-])cc1 | MTT | 48 h | 6.95 µM |
| NS(=O)(=O)c1ccc(-n2nc(-c3nnc(S)o3)cc2-c2ccccc2)cc1 | fluorescence | 48 h | 35.4 µM |
| O=C(O)c1c[nH]c2ccc(Oc3ccccc3)cc2c1=O | MTT | 24 h | 311 µM |
| c1ccc(-c2noc(-c3nn(Cc4ccncc4)c4ccccc34)n2)cc1 |  | 48 h | 18.7 µM |
| COc1cccc(Nc2nc(-c3ccncc3)nc3c2CNCC3)c1 | MTT |  | 30.1 µM |
| CCOC(=O)c1c(C)nc2ccc(-c3cccc(F)c3)cc2c1O | MTT | 48 h | 10.5 µM |
| O=C(C=Cc1cccs1)c1ccc(OCCOc2ccc(C(=O)C=Cc3cccs3)cc2)cc1 | MTT | 48 h | 7.87 µM |
